Measured values reported in ChEMBL document CHEMBL5724801, “EUbOPEN Chemogenomics Library - Multiplex” (2024).
Values joined by “and” are separate entries in the source; they are usually repeats but may differ in a detail not shown here. Equal entries are not always repeated.

Key:
Type in all cases: toxicity, cell-based
Fibroblast = assay: Multiplex assay against human fibroblast
In short: (§1)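 Four dyes were applied at seeding to live cells: Hoechst33342, BioTracker Green Microtubule Cytoskeleton Dye, MitoTracker Red and Annexin V Alexa Fluor 680. Imaging after compound addition used a CQ1 microscope at 37°C and 5% CO2. CellPathfinder machine-learning gating then sorted cells into Hoechst high-intensity objects or normal cells, normal cells into healthy, pyknosed or fragmented nuclei, and pyknosed cells into mitotic or apoptotic, with tubulin, mitochondrial-mass and membrane-permeability phenotypes given as per cents of healthy-nucleus cells.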

HEK-293T = assay: Multiplex assay against HEK293T; conditions: human; in short: as §1
U2OS = assay: Multiplex assay against U2OS; conditions: human; in short: as §1
[1] = 12 h, 1 µM, compound concentration 1 uM
[2] = 12 h, 10 µM, compound concentration 10 uM
[3] = 24 h, 1 µM, compound concentration 1 uM
[4] = 24 h, 10 µM, compound concentration 10 uM
[5] = 48 h, 1 µM, compound concentration 1 uM
[6] = 48 h, 10 µM, compound concentration 10 uM

## C=CCN1C[C@H](C(=O)N(CCCN(C)C)C(=O)NCC)C[C@@H]2c3cccc4[nH]cc(c34)C[C@H]21 [CABERGOLINE]
Fibroblast; [1]
  Population Apoptotic (%): 69% and 35%
  Population Fragmented Nuclei (%): 13% and 20%
  Population Healthy Nuclei (%): 78% and 46%
  Population Hoechst High Intensity Objects (%): 6%
  Population Membrane Permeable-Phenotype (%): 0% and 4%
  Population Mitochondria Different-Phenotype (%): 2% and 1%
  Population Mitotic Cells (%): 30% and 64%
  Population Normal (%): 93%
  Population Tubulin-Different-Phenotype (%): 26% and 25%
  Total Cell Count: 186 and 144
Fibroblast; [2]
  Population Apoptotic (%): 50% and 35%
  Population Fragmented Nuclei (%): 25% and 44%
  Population Healthy Nuclei (%): 64% and 39%
  Population Hoechst High Intensity Objects (%): 3% and 5%
  Population Membrane Permeable-Phenotype (%): 0% and 6%
  Population Mitochondria Different-Phenotype (%): 11% and 10%
  Population Mitotic Cells (%): 50% and 64%
  Population Normal (%): 96% and 94%
  Population Pyknosed Nuclei (%): 10% and 16%
  Population Tubulin-Different-Phenotype (%): 46% and 53%
  Total Cell Count: 248 and 178
Fibroblast; [3]
  Population Apoptotic (%): 68% and 44%
  Population Fragmented Nuclei (%): 15% and 24%
  Population Healthy Nuclei (%): 74% and 46%
  Population Hoechst High Intensity Objects (%): 4% and 6%
  Population Membrane Permeable-Phenotype (%): 1% and 3%
  Population Mitochondria Different-Phenotype (%): 3%
  Population Mitotic Cells (%): 31% and 55%
  Population Normal (%): 95% and 93%
  Population Pyknosed Nuclei (%): 10% and 29%
  Population Tubulin-Different-Phenotype (%): 33% and 39%
  Total Cell Count: 198 and 132
Fibroblast; [4]
  Population Apoptotic (%): 73% and 43%
  Population Fragmented Nuclei (%): 28% and 43%
  Population Healthy Nuclei (%): 65% and 46%
  Population Hoechst High Intensity Objects (%): 1% and 10%
  Population Membrane Permeable-Phenotype (%): 0% and 2%
  Population Mitochondria Different-Phenotype (%): 7% and 5%
  Population Mitotic Cells (%): 26% and 56%
  Population Normal (%): 98% and 89%
  Population Pyknosed Nuclei (%): 5% and 9%
  Population Tubulin-Different-Phenotype (%): 44% and 53%
  Total Cell Count: 274 and 181
Fibroblast; [5]
  Population Apoptotic (%): 56% and 58%
  Population Fragmented Nuclei (%): 15% and 24%
  Population Healthy Nuclei (%): 75% and 54%
  Population Hoechst High Intensity Objects (%): 5% and 7%
  Population Membrane Permeable-Phenotype (%): 0% and 6%
  Population Mitochondria Different-Phenotype (%): 6% and 1%
  Population Mitotic Cells (%): 43% and 41%
  Population Normal (%): 94% and 92%
  Population Pyknosed Nuclei (%): 8% and 21%
  Population Tubulin-Different-Phenotype (%): 34% and 33%
  Total Cell Count: 189 and 156
Fibroblast; [6]
  Population Apoptotic (%): 72% and 46%
  Population Fragmented Nuclei (%): 24% and 52%
  Population Healthy Nuclei (%): 68% and 37%
  Population Hoechst High Intensity Objects (%): 4% and 5%
  Population Membrane Permeable-Phenotype (%): 1% and 6%
  Population Mitochondria Different-Phenotype (%): 4% and 11%
  Population Mitotic Cells (%): 27% and 53%
  Population Normal (%): 95% and 94%
  Population Pyknosed Nuclei (%): 6% and 9%
  Population Tubulin-Different-Phenotype (%): 46% and 44%
  Total Cell Count: 282 and 170
HEK-293T; [1]
  Population Apoptotic (%): 36% and 37%
  Population Fragmented Nuclei (%): 4% and 5%
  Population Healthy Nuclei (%): 76% and 79%
  Population Hoechst High Intensity Objects (%): 8%
  Population Membrane Permeable-Phenotype (%): 0%
  Population Mitochondria Different-Phenotype (%): 51% and 68%
  Population Mitotic Cells (%): 63% and 62%
  Population Normal (%): 91%
  Population Pyknosed Nuclei (%): 18% and 14%
  Population Tubulin-Different-Phenotype (%): 41% and 24%
  Total Cell Count: 370 and 322
HEK-293T; [2]
  Population Apoptotic (%): 53% and 60%
  Population Fragmented Nuclei (%): 8% and 6%
  Population Healthy Nuclei (%): 76% and 78%
  Population Hoechst High Intensity Objects (%): 12% and 8%
  Population Membrane Permeable-Phenotype (%): 0%
  Population Mitochondria Different-Phenotype (%): 65% and 81%
  Population Mitotic Cells (%): 46% and 40%
  Population Normal (%): 87% and 91%
  Population Pyknosed Nuclei (%): 14%
  Population Tubulin-Different-Phenotype (%): 54% and 55%
  Total Cell Count: 438 and 371
HEK-293T; [3]
  Population Apoptotic (%): 43% and 40%
  Population Fragmented Nuclei (%): 9% and 6%
  Population Healthy Nuclei (%): 80% and 83%
  Population Hoechst High Intensity Objects (%): 4% and 6%
  Population Membrane Permeable-Phenotype (%): 1% and 0%
  Population Mitochondria Different-Phenotype (%): 29% and 46%
  Population Mitotic Cells (%): 56% and 59%
  Population Normal (%): 95% and 93%
  Population Pyknosed Nuclei (%): 10% and 9%
  Population Tubulin-Different-Phenotype (%): 20% and 19%
  Total Cell Count: 512 and 406
HEK-293T; [4]
  Population Apoptotic (%): 37% and 42%
  Population Fragmented Nuclei (%): 10%
  Population Healthy Nuclei (%): 77% and 79%
  Population Hoechst High Intensity Objects (%): 8% and 12%
  Population Membrane Permeable-Phenotype (%): 0%
  Population Mitochondria Different-Phenotype (%): 51% and 64%
  Population Mitotic Cells (%): 62% and 57%
  Population Normal (%): 91% and 87%
  Population Pyknosed Nuclei (%): 11% and 9%
  Population Tubulin-Different-Phenotype (%): 48% and 43%
  Total Cell Count: 556 and 425
HEK-293T; [5]
  Population Apoptotic (%): 13% and 35%
  Population Fragmented Nuclei (%): 12% and 11%
  Population Healthy Nuclei (%): 80% and 81%
  Population Hoechst High Intensity Objects (%): 4% and 3%
  Population Membrane Permeable-Phenotype (%): 1%
  Population Mitochondria Different-Phenotype (%): 21% and 23%
  Population Mitotic Cells (%): 86% and 65%
  Population Normal (%): 95% and 96%
  Population Pyknosed Nuclei (%): 7% and 6%
  Population Tubulin-Different-Phenotype (%): 16% and 10%
  Total Cell Count: 763 and 633
HEK-293T; [6]
  Population Apoptotic (%): 26% and 43%
  Population Fragmented Nuclei (%): 13% and 10%
  Population Healthy Nuclei (%): 76% and 82%
  Population Hoechst High Intensity Objects (%): 5% and 6%
  Population Membrane Permeable-Phenotype (%): 0%
  Population Mitochondria Different-Phenotype (%): 35% and 32%
  Population Mitotic Cells (%): 73% and 56%
  Population Normal (%): 94% and 93%
  Population Pyknosed Nuclei (%): 9% and 6%
  Population Tubulin-Different-Phenotype (%): 25% and 20%
  Total Cell Count: 786 and 676
U2OS; [1]
  Population Apoptotic (%): 86% and 57%
  Population Fragmented Nuclei (%): 13% and 9%
  Population Healthy Nuclei (%): 72% and 84%
  Population Hoechst High Intensity Objects (%): 2% and 3%
  Population Membrane Permeable-Phenotype (%): 3% and 8%
  Population Mitochondria Different-Phenotype (%): 1% and 4%
  Population Normal (%): 97% and 96%
  Population Pyknosed Nuclei (%): 13% and 5%
  Population Tubulin-Different-Phenotype (%): 1% and 5%
  Total Cell Count: 228 and 129
U2OS; [2]
  Population Apoptotic (%): 69% and 64%
  Population Fragmented Nuclei (%): 35% and 17%
  Population Healthy Nuclei (%): 52% and 70%
  Population Hoechst High Intensity Objects (%): 3% and 2%
  Population Membrane Permeable-Phenotype (%): 15% and 13%
  Population Mitochondria Different-Phenotype (%): 9% and 21%
  Population Mitotic Cells (%): 30% and 35%
  Population Normal (%): 96% and 97%
  Population Pyknosed Nuclei (%): 11% and 12%
  Population Tubulin-Different-Phenotype (%): 11% and 9%
  Total Cell Count: 228 and 143
U2OS; [3]
  Population Apoptotic (%): 82% and 64%
  Population Fragmented Nuclei (%): 15% and 7%
  Population Healthy Nuclei (%): 74% and 83%
  Population Hoechst High Intensity Objects (%): 3% and 1%
  Population Membrane Permeable-Phenotype (%): 1% and 9%
  Population Mitochondria Different-Phenotype (%): 1% and 4%
  Population Mitotic Cells (%): 17% and 35%
  Population Normal (%): 96% and 98%
  Population Pyknosed Nuclei (%): 10% and 8%
  Population Tubulin-Different-Phenotype (%): 0% and 6%
  Total Cell Count: 295 and 162
U2OS; [4]
  Population Apoptotic (%): 65% and 88%
  Population Fragmented Nuclei (%): 33% and 14%
  Population Healthy Nuclei (%): 54% and 75%
  Population Hoechst High Intensity Objects (%): 3% and 2%
  Population Membrane Permeable-Phenotype (%): 10% and 13%
  Population Mitochondria Different-Phenotype (%): 5% and 12%
  Population Normal (%): 96% and 97%
  Population Pyknosed Nuclei (%): 11% and 10%
  Population Tubulin-Different-Phenotype (%): 4% and 10%
  Total Cell Count: 228 and 165
U2OS; [5]
  Population Apoptotic (%): 88% and 93%
  Population Fragmented Nuclei (%): 13%
  Population Healthy Nuclei (%): 77% and 73%
  Population Hoechst High Intensity Objects (%): 2% and 3%
  Population Membrane Permeable-Phenotype (%): 5% and 4%
  Population Mitochondria Different-Phenotype (%): 1% and 4%
  Population Mitotic Cells (%): 11% and 6%
  Population Normal (%): 97% and 96%
  Population Pyknosed Nuclei (%): 8% and 13%
  Population Tubulin-Different-Phenotype (%): 3%
  Total Cell Count: 405 and 221
U2OS; [6]
  Population Apoptotic (%): 86% and 87%
  Population Fragmented Nuclei (%): 30% and 13%
  Population Healthy Nuclei (%): 57% and 66%
  Population Hoechst High Intensity Objects (%): 3% and 4%
  Population Membrane Permeable-Phenotype (%): 7% and 9%
  Population Mitochondria Different-Phenotype (%): 1% and 9%
  Population Mitotic Cells (%): 13% and 12%
  Population Normal (%): 96% and 95%
  Population Pyknosed Nuclei (%): 12% and 20%
  Population Tubulin-Different-Phenotype (%): 3% and 5%
  Total Cell Count: 303 and 206
